≈ marks a conversion by molar mass, not a printed value.

The target in series [1] is Beta-3 adrenergic receptor (Rattus norvegicus) (UniProt P26255). As to the kind of experiment: Stimulation of GDP binding against beta-3 adrenergic receptor in brown adipose tissue (BAT) mitochondria of rats after peroral administration (Dose necessary to produce 50% of the isoprenaline effect).
Series [2] has as its system Rattus norvegicus. As to the kind of experiment: Ratio of the dose (D500, peroral administration) elevating the rat heart rate to 500 bpm and GDP ED50. It is filed as functional.
Series [3] in a line: Partition coefficient (logP). It is filed as physicochemical. The settings on record: octanol/water. Put shortly:
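log P is the octanol–water partition coefficient.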

The nature of series [4]: Aqueous solubility at a pH 7. It is filed as physicochemical. The settings on record: read-out: S. Put shortly: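 Aqueous solubility was measured on the hydrochloride salts in aqueous buffer of 0.15 M sodium chloride and 0.01 M sodium dihydrogen phosphate at pH 7. Values are given in mg mL⁻¹.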
Series [5] has as its target Beta-3 adrenergic receptor (Rattus norvegicus) (UniProt P26255). As to the kind of experiment: Dose of the compound (peroral administration) to […] GDP binding against Beta-3 adrenergic receptor in brown adipose tissue(BAT mitochondria) of rats. [Dose necessary to produce 50% of the isoprenaline effect].

Beta-3 adrenergic receptor (Rattus norvegicus), sequence (P26255 whole entry): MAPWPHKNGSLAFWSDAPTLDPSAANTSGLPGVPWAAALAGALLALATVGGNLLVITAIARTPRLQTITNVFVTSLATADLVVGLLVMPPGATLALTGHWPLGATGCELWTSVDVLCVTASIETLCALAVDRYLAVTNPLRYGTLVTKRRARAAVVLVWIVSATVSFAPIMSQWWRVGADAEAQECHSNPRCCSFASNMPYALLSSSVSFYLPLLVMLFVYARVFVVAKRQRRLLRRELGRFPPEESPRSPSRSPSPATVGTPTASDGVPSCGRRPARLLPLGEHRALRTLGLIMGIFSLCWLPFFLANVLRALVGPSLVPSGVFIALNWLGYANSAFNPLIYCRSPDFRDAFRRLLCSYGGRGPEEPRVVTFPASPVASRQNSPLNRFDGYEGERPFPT

For the compound `O=C(COc1ccc(OCCNC[C@H](O)COc2ccccc2)cc1)NCCO`, the GDP ED50 in series [1] amounted to 0.77 mg/kg. Further, the Selectivity index in series [2] is greater than 50. The compound `O=C(COc1ccc(OCCNCC(O)COc2ccccc2)cc1)NCc1cccs1` (centres undefined) registered a GDP ED50 in series [1] of 0.69 mg/kg. In the case of `CCN(CC)C(=O)COc1ccc(OCCNCC(O)COc2ccccc2)cc1` (centres undefined), the GDP ED50 in series [1] amounted to 1.16 mg/kg. For the same compound, in series [2], the Selectivity index was 33. The compound `COCCNC(=O)COc1ccc(OCCNCC(O)COc2ccccc2)cc1` (centres undefined) had a GDP ED50 in series [1] of 0.24 mg/kg. Moreover, in series [2], the Selectivity index is listed as greater than 100. In series [3], this compound showed a logP of 1.7. For the same compound, the solubility in series [4] is 11000 µg/mL (≈ 26300 µM). Compound `O=C(COc1ccc(OCCNCC(O)COc2ccccc2)cc1)NCc1ccco1` (centres undefined) came in with a GDP ED50 in series [1] of 1.53 mg/kg. For `COCCNC(=O)COc1ccc(OCCNC[C@H](O)COc2ccccc2)cc1`, in series [1], the GDP ED50 stood at 0.34 mg/kg. In addition, the Selectivity index in series [2] is greater than 100. In series [1], `NC(=O)CNC(=O)COc1ccc(OCCNCC(O)COc2ccccc2)cc1` (centres undefined) displayed a GDP ED50 of 1.18 mg/kg. The Selectivity index in series [2] is greater than 50. For `CNC(=O)COc1ccc(OCC(C)NCC(O)COc2ccccc2)cc1` (centres undefined) the same measures were 0.25 mg/kg and greater than 10.

Consider `O=C(COc1ccc(OCCNCC(O)COc2ccccc2)cc1)N1CCCO1` (centres undefined), for which, in series [1], the GDP ED50 came out at 0.49 mg/kg.

`CNC(=O)COc1cccc(OCCNCC(O)COc2ccccc2)c1` (centres undefined) came in with a GDP ED50 in series [1] of 0.31 mg/kg. Moreover, the Selectivity index in series [2] is recorded as 74. The compound `O=C(COc1ccc(OCCNCC(O)COc2ccccc2)cc1)N1CCc2ccccc2C1` (centres undefined) showed a GDP ED50 in series [1] of 0.44 mg/kg. The Selectivity index in series [2] was greater than 100. In series [1], `CN(Cc1ccccc1)C(=O)COc1ccc(OCCNCC(O)COc2ccccc2)cc1` (centres undefined) had a GDP ED50 of 8.6 mg/kg. `O=C(COc1ccc(OCCNCC(O)COc2ccccc2)cc1)NCCc1ccccc1` (centres undefined) gave a GDP ED50 in series [1] of 1.23 mg/kg. In addition, the Selectivity index in series [2] is recorded as greater than 50. For `O=C(COc1ccc(OCCNCC(O)COc2ccccc2)cc1)NCc1ccc(Cl)cc1` (centres undefined) the same measures were 0.92 mg/kg and greater than 50. The compound `CC(CO)NC(=O)COc1ccc(OCCNCC(O)COc2ccccc2)cc1.O` (centres undefined) came in with a GDP ED50 in series [1] of 0.85 mg/kg. In series [2], the Selectivity index is greater than 50.

In series [1], `O=C(COc1ccc(OCCNCC(O)COc2ccccc2)cc1)NO` (centres undefined) yielded a GDP ED50 of 0.5 mg/kg. Further, in series [2], the Selectivity index was greater than 100. For `CN(C)C(=O)COc1ccc(OCCNCC(O)COc2ccccc2)cc1` (centres undefined) the same measures were 1.4 mg/kg and greater than 50. Consider `O=C(COc1ccc(OCCNCC(O)COc2ccccc2)cc1)NC1CCCC1` (centres undefined), for which the GDP ED50 in series [1] was 3.1 mg/kg. In addition, in series [2], the Selectivity index was greater than 10. In series [1], `O=C(COc1ccc(OCCNCC(O)COc2ccccc2)cc1)Nc1ccccc1` (centres undefined) displayed a GDP ED50 of 1.38 mg/kg. Take `CCCNC(=O)COc1ccc(OCCNCC(O)COc2ccccc2)cc1` (centres undefined): the GDP ED50 in series [5] stood at 0.2 mg/kg. Besides, the Selectivity index in series [2] was greater than 100. The compound further showed a log partition coefficient (logP) in series [3] of 2.4. The solubility in series [4] was 600 µg/mL (≈ 1490 µM). In turn, `CNC(=O)COc1ccc(OCCNCC(O)COc2ccccc2F)cc1` (centres undefined) displayed a GDP ED50 in series [1] of 1.1 mg/kg. In addition, the Selectivity index in series [2] is greater than 50. `O=C(COc1ccc(OCCNCC(O)COc2ccccc2F)cc1)N1CCCCC1` (centres undefined): the GDP ED50 in series [1] is 7.9 mg/kg. For the compound `CC(NC(=O)COc1ccc(OCCNCC(O)COc2ccccc2)cc1)c1ccccc1` (centres undefined), in series [1], the GDP ED50 came to 0.96 mg/kg. In addition, the Selectivity index in series [2] is recorded as greater than 10. In turn, `COCCNC(=O)COc1ccc(OCCNC[C@H](O)COc2ccc(O)cc2)cc1` returned a GDP ED50 in series [1] of 4.16 mg/kg. Same read-out and setting: in the case of `O=C(COc1ccc(OCCNCC(O)COc2ccccc2)cc1)NCc1ccc(Cl)cc1Cl` (centres undefined) it was 2.77 mg/kg; in that of `COCC(C)NC(=O)COc1ccc(OCCNCC(O)COc2ccccc2)cc1` (centres undefined), 3.88 mg/kg. In series [1], `NC(=O)COc1ccc(OCCNCC(O)COc2ccccc2F)cc1` (centres undefined) came in with a GDP ED50 of 2.24 mg/kg. Further, the Selectivity index in series [2] was greater than 10. In the case of `O=C(COc1ccc(OCCNCC(O)COc2ccccc2)cc1)NCCCO` (centres undefined), the GDP ED50 in series [1] came out at 0.47 mg/kg. In addition, the Selectivity index in series [2] was greater than 100. Moreover, the logP in series [3] was found to be 0.5. For the same compound, in series [4], the solubility was 36000 µg/mL (≈ 86000 µM). In the case of `CCC(C)NC(=O)COc1ccc(OCCNCC(O)COc2ccccc2)cc1` (centres undefined), in series [1], the GDP ED50 is 1.7 mg/kg. In the case of `O=C(COc1ccc(OCCNCC(O)COc2ccccc2)cc1)N1CCOCC1` (centres undefined), in series [1], the GDP ED50 amounted to 0.54 mg/kg. The Selectivity index in series [2] is given as greater than 100. As to `COCCNC(=O)COc1ccc(OCCNC[C@@H](O)COc2ccccc2)cc1`, the GDP ED50 in series [1] was 69.9 mg/kg. Turning to `CC(C)CNC(=O)COc1ccc(OCCNCC(O)COc2ccccc2)cc1` (centres undefined), in series [1], the GDP ED50 came out at 3.2 mg/kg.

In series [1], `CCNC(=O)COc1ccc(OCCNCC(O)COc2ccccc2)cc1` (centres undefined) registered a GDP ED50 of 0.5 mg/kg. In addition, in series [2], the Selectivity index was greater than 100. The like results for `CNC(=O)COc1ccc(OCCNC[C@H](O)COc2ccccc2)cc1` were, in that order, 0.57 mg/kg and greater than 100. For `O=C(COc1ccc(OCCNCC(O)COc2ccccc2)cc1)N1CCCC1` (centres undefined) the same measures were 1.8 mg/kg and greater than 50. On to `NC(=O)COc1ccc(OCCNCC(O)COc2ccccc2)cc1` (centres undefined), for which, in series [1], the GDP ED50 was 0.3 mg/kg. Moreover, the Selectivity index in series [2] was greater than 100. Besides, the logP in series [3] is 1.1. Further, the solubility in series [4] came to 400 µg/mL (≈ 1110 µM). The like results for `CC(C)NC(=O)COc1ccc(OCCNCC(O)COc2ccccc2)cc1` (centres undefined) were, in that order, 0.4 mg/kg, greater than 100, 2.4 and 900 µg/mL (≈ 2240 µM). With `O=C(COc1ccc(OCCNCC(O)COc2ccccc2)cc1)N1Cc2ccccc2C1` (centres undefined), the GDP ED50 in series [1] is 1.3 mg/kg. With `COCCCNC(=O)COc1ccc(OCCNCC(O)COc2ccccc2)cc1` (centres undefined), in series [1], the GDP ED50 is 0.83 mg/kg. Moreover, the Selectivity index in series [2] is greater than 100. For `CCCCNC(=O)COc1ccc(OCCNCC(O)COc2ccccc2)cc1` (centres undefined) the same measures were 1.5 mg/kg and greater than 100. Consider `O=C(COc1ccc(OCCNCC(O)COc2ccccc2)cc1)NOCc1ccccc1` (centres undefined), for which the GDP ED50 in series [1] turned out to be 0.48 mg/kg. `O=C(COc1ccc(OCCNCC(O)COc2ccccc2)cc1)NC1CC1` (centres undefined) had a GDP ED50 in series [1] of 0.79 mg/kg. Also, in series [2], the Selectivity index is given as greater than 50. `O=C(COc1ccc(OCCNCC(O)COc2ccccc2)cc1)N1CCCCC1` (centres undefined) returned a GDP ED50 in series [1] of 0.4 mg/kg. The Selectivity index in series [2] is greater than 100. In series [3], the log partition coefficient (logP) came out at 2.6. For the same compound, the solubility in series [4] is 2000 µg/mL (≈ 4670 µM).

As to `O=C(COc1ccc(OCCNCC(O)COc2ccccc2)cc1)NCCO` (centres undefined), the GDP ED50 in series [1] is 0.67 mg/kg. Further, the Selectivity index in series [2] is recorded as greater than 100.

`C=CCNC(=O)COc1ccc(OCCNCC(O)COc2ccccc2)cc1` (centres undefined) yielded a GDP ED50 in series [1] of 0.64 mg/kg. The Selectivity index in series [2] is reported as greater than 100.

In series [1], `C=CCNC(=O)COc1ccc(OCC(C)NCC(O)COc2ccccc2)cc1` (centres undefined) came in with a GDP ED50 of 1.03 mg/kg. Besides, in series [2], the Selectivity index was greater than 20.

Compound `CNC(=O)COc1ccc(OCCNCC(O)COc2ccccc2)cc1` (centres undefined) displayed a GDP ED50 in series [1] of 1.2 mg/kg. In addition, the Selectivity index in series [2] was greater than 50. Take `O=C(COc1ccc(OCCNCC(O)COc2ccccc2)cc1)NCc1ccccc1` (centres undefined): in series [1], the GDP ED50 was 0.25 mg/kg. Further, the Selectivity index in series [2] is recorded as greater than 100. This compound also had a logP in series [3] of 3.2. In series [4], the solubility amounted to 40 µg/mL (≈ 88.8 µM). As to `NNC(=O)COc1ccc(OCCNCC(O)COc2ccccc2)cc1` (centres undefined), the GDP ED50 in series [1] stood at 1.15 mg/kg. Turning to `O=C(COc1ccc(OCCNCC(O)COc2ccccc2)cc1)NCCOc1ccccc1` (centres undefined), the GDP ED50 in series [1] was determined as 0.72 mg/kg. Also, the Selectivity index in series [2] is given as greater than 100.

(Values after ChEMBL document CHEMBL1126292, “Selective beta 3-adrenergic agonists of brown adipose tissue and thermogenesis. 2. [4-[2-[(2-Hydroxy-3-phenoxypropyl)amino]ethoxy]phenoxy]acetamides” (J Med Chem, 1992).)
